# Reference: ChEMBL document CHEMBL1765047, “Synthesis and in vivo evaluation of (S)-6-(4-fluorophenoxy)-3-((1-[11C]methylpiperidin-3-yl)methyl)-2-o-tolylquinazolin-4(3H)-one, a potential PET tracer for growth hormone secretagogue receptor (GHSR)” (Bioorg Med Chem, 2011)
# Calls of active or inactive are those of the source. The rule behind the calls is not given here.
# Experiments:
# [1] = target: Growth hormone secretagogue receptor type 1 (Mus musculus) (UniProt Q99P50); test: Binding affinity to mouse Ghrelin receptor in mouse hypothalamus after 90 mins in presence of receptor antagonist (S)-6-(4-Fluorophenoxy)-3-(piperidin-3-ylmethyl)-2-o-tolylquinazolin-4(3H)-one; settings: tested as the 11C-labelled form
# Chain of Growth hormone secretagogue receptor type 1 (Mus musculus) (Q99P50 whole entry, looked up): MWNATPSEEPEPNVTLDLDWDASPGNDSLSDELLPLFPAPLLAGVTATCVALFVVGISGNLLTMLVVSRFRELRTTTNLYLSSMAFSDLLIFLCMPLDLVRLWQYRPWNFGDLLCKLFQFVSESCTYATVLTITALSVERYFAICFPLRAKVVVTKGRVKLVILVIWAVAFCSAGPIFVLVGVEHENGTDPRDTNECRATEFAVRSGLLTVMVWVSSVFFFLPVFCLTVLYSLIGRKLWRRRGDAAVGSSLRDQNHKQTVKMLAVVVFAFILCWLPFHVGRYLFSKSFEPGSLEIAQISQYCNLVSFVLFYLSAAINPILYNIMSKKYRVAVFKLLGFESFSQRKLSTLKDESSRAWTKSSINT
# [2] = target: Growth hormone secretagogue receptor type 1 (Homo sapiens, UniProt Q92847); test: Inhibition of [125I]Ghrelin binding to human Ghrelin receptor expressed in CHO-K1 cells after 60 mins by liquid scintillation spectrometry; type: cell-based
# Chain of Growth hormone secretagogue receptor type 1 (Q92847 whole entry): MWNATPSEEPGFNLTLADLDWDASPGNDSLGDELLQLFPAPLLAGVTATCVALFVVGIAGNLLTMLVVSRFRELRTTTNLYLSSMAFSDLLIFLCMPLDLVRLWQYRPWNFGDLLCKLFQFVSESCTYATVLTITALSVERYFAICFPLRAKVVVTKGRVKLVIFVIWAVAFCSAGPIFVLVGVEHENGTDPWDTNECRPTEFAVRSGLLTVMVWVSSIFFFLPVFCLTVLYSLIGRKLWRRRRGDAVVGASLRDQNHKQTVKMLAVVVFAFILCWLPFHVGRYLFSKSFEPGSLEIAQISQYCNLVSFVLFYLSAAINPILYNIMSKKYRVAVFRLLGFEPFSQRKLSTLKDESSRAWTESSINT
# Summary of the method: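 Membranes from CHO-K1 cells stably expressing human GHSR, prepared in modified HEPES pH 7.4. 0.25 mg membrane incubated with 0.03 nM [125I]human ghrelin for 60 min at 25°C; nonspecific binding with […]. Filter-bound radioactivity counted by liquid scintillation. Duplicates at multiple concentrations; one-site competition fit for IC50, Ki by Cheng-Prusoff.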
compound,measurement,setting,value
Cc1ccccc1-c1nc2ccc(Oc3ccc(F)cc3)cc2c(=O)n1C[C@H]1CCCN(C)C1,Activity,[1],Active
same,Ki,[2],0.022 µM
